Measurements taken from ChEMBL document CHEMBL1142623, “Phytotoxic compounds from the new coprophilous fungus guanomyces polythrix” (J Nat Prod, 2000).
Activity calls are given as the source filed them. The calls are words filed in the database; no cut-off is given here.

How the values were obtained:
[1] = tested on: Amaranthus hypochondriacus; test: Phytotoxicity against Amaranthus hypochondriacus assessed as inhibition of radicle elongation; assay type: functional, organism-based
How it was run: (§1)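 Seedling radicle growth assay at 28 °C. Pure compounds tested at 1, 10 and 100 µg mL-1, with 2,4-D as positive control. Results analysed by ANOVA (p < 0.05). IC50 calculated by Probit analysis from percent radicle growth inhibition.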

[2] = tested on: Echinochloa crus-galli; test: Phytotoxicity against Echinochloa crusgalli assessed as inhibition of radicle elongation; assay type: functional, organism-based; how it was run: as §1
[3] = biological target: Calmodulin (Bos taurus) (UniProt P62157); test: Binding affinity to bovine brain calmodulin at 0.033 ug/mL after 1.5 hrs by electrophoretic mobility assay in presence of EGTA
How it was run: (§2)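 Commercial spinach or bovine brain calmodulin, 2-µg samples, pretreated with compound for 1.5 h at 30 °C in presence of 1 mM CaCl2 or EGTA, then run on 15% polyacrylamide SDS-PAGE gels. Binding judged by shift in electrophoretic mobility relative to untreated calmodulin under the same condition (Ca2+ vs EGTA).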

[4] = biological target: Calmodulin (Spinacia oleracea) (UniProt P04353); test: Binding affinity to spinach calmodulin at 0.033 ug/mL after 1.5 hrs by electrophoretic mobility assay in presence of calcium chloride; how it was run: as §2
[5] = biological target: Calmodulin (Spinacia oleracea) (UniProt P04353); test: Binding affinity to spinach calmodulin at 0.033 ug/mL after 1.5 hrs by electrophoretic mobility assay presence of EGTA; how it was run: as §2
[6] = biological target: Calmodulin (Bos taurus) (UniProt P62157); test: Binding affinity to bovine brain calmodulin at 0.033 ug/mL after 1.5 hrs by electrophoretic mobility assay in presence of calcium chloride
How it was run: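 Bovine brain calmodulin (2 µg samples) pretreated with isolates at 0.033 µg/mL plus 1 mM CaCl2 for 1.5 h at 30 °C. Mobility then compared against untreated calmodulin on 15% polyacrylamide SDS-PAGE. A parallel condition used EGTA in place of Ca2+.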

Structure (SMILES): COc1cc(OC)c2c(O)c3c(c(OC)c2c1)O[C@@H](C)[C@H](C)C3=O
- IC50 [1]: 65 µM
- IC50 [2]: 61 µM
- Activity [3]: Active
- Activity [4]: Active
- Activity [5]: Active

Structure (SMILES): COc1cc(OC)c2c(O)c3c(cc2c1)O[C@@H](C)[C@H](C)C3=O
- IC50 [1]: 100 µM
- IC50 [2]: 120 µM
- Activity [6]: Active
- Activity [3]: inactive
- Activity [4]: Active
- Activity [5]: Active

Structure (SMILES): COc1cc(OC)c2c(O)c3c(cc2c1)O[C@@H](C)CC3=O
- IC50 [1]: 23 µM
- IC50 [2]: 87 µM
- Activity [6]: Active
- Activity [3]: inactive
- Activity [4]: Active
- Activity [5]: Active

Structure (SMILES): COc1cc(OC)c2c(O)c3c(=O)c(C)c(C)oc3cc2c1
- IC50 [1]: 80 µM
- IC50 [2]: 170 µM
- Activity [6]: Active
- Activity [3]: inactive
- Activity [4]: Active
- Activity [5]: Active

Structure (SMILES): O=C(O)COc1ccc(Cl)cc1Cl [2,4-DICHLOROPHENOXYACETIC ACID]
- IC50 [1]: 180 µM
- IC50 [2]: 880 µM

Structure (SMILES): COC(=O)c1ccc(O)cc1 [METHYLPARABEN]
- IC50 [1]: 23 µM
- IC50 [2]: 630 µM
- Activity [6]: Active
- Activity [3]: inactive
- Activity [4]: Active
- Activity [5]: Active

Structure (SMILES): Cc1cc(O)c2c(c1)C(=O)c1cc(O)cc(O)c1C2=O [EMODIN]
- IC50 [1]: 130 µM
- IC50 [2]: 20 µM
- Activity [6]: Active
- Activity [3]: inactive
- Activity [4]: Active
- Activity [5]: Active

Structure (SMILES): COc1cc(OC)c2c(O)c3c(c(OC)c2c1)O[C@@H](C)CC3=O
- IC50 [1]: 13 µM
- IC50 [2]: 40 µM
- Activity [6]: Active
- Activity [3]: inactive
- Activity [4]: Active
- Activity [5]: Active

Structure (SMILES): CC1=C2C(=CO[C@H](C)[C@H]2C)C(O)=C(C(=O)O)C1=O [CITRININ]
- IC50 [1]: 55 µM
- IC50 [2]: 63 µM
- Activity [6]: Active
- Activity [3]: inactive
- Activity [4]: Active
- Activity [5]: Active

Structure (SMILES): COc1cc(OC)c2c(O)c3c(=O)cc(C)oc3cc2c1 [RUBROFUSARIN B]
- IC50 [1]: 13 µM
- IC50 [2]: 87 µM
- Activity [6]: Active
- Activity [3]: inactive
- Activity [4]: Active
- Activity [5]: Active
